ChEMBL document CHEMBL1125781, “Peptide to glycopeptide: glycosylated oligopeptide renin inhibitors with attenuated in vivo clearance properties” (J Med Chem, 1991)
*1 amine or outer side, *2 acyl side, *3 side chain or, on linkers, in order; H or OH if unused. Where a SMILES comes first, the peptide text is derived from it. [ ]: non-standard residue; d: D form. The star is where a group is joined. ξ: configuration not given here. X1 = CC(C)C[C@H](N[*:1])[C@@H](O)C[C@H](C(=O)[*:2])C(C)C; NH(2-picolyl-N-oxide) = [O-][n+]1ccccc1CN*; NMeH = CN[C@@H](Cc1c[nH]cn1)C(=O)O; NHCH2(2-pyridyl) = c1ccc(CN*)nc1; X2 = CC(=O)NC1C(N*)OC(CO)C(O)C1O; Ile(3ξ) = CCC(C)[C@H](N)C(=O)O; NHC(CH2OH)3 = OCC(CO)(CO)N*; X3 = OCC1OC(N*)C(O)C(O)C1O; Boc = CC(C)(C)OC(=O)*; CO = O=C([*:1])[*:2]

What was measured:
Type in all cases: functional, organism-based
Rattus norvegicus [1] = organism: Rattus norvegicus; experiment: Compound was tested for the urinary recovery dose in rats; settings: Urine
Summary of the method: (§1)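 Anesthetized, bile duct cannulated rats given peptide by tail vein injection, 1 mg kg⁻¹ or the molar equivalent, in 3 mM citric acid/saline vehicle. Blood taken from the orbital sinus at 5 and 60 min. Serum inhibitor concentration measured by renin enzyme activity assay. Percent of recovered dose in bile and urine determined over the 3-h study period. Means, n = 4.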

Rattus norvegicus [2] = experiment: Serum concentration at 5 min after iv administration in bile duct cannulated rat; summary of the method: as §1
Rattus norvegicus [3] = experiment: Serum concentration at 60 min after iv administration in bile duct cannulated rat; summary of the method: as §1
Rattus norvegicus [4] = organism: Rattus norvegicus; experiment: Compound was tested for the biliary recovery dose in rats; summary of the method: as §1
Rattus norvegicus [5] = experiment: Serum concentration at 60 min after iv administration in bile duct cannulated rat.; summary of the method: as §1
Rattus norvegicus [6] = experiment: Serum concentration at 5 min after iv administration in bile duct cannulated rat.; summary of the method: as §1

Row | SMILES | Recovery (Rattus norvegicus [1]) [%] | Serum concentration (Rattus norvegicus [2]) [nM] | Serum concentration (Rattus norvegicus [3]) [nM] | Recovery (Rattus norvegicus [4]) [%] | Serum concentration (Rattus norvegicus [5]) [nM] | Serum concentration (Rattus norvegicus [6]) [nM]
1 | CCC(C)[C@H](NC(=O)[C@@H](C[C@H](O)[C@H](CC(C)C)NC(=O)[C@H](Cc1c[nH]cn1)N(C)C(=O)[C@H](Cc1ccccc1)NC(=O)[C@@H]1CCCN1C(=O)[C@H](CC(=O)NC1OC(CO)C(O)C(O)C1O)NC(=O)OC(C)(C)C)C(C)C)C(=O)NCc1ccccn1 (stereo partly specified) (Boc-D(X3)PF[NMeH][X1][Ile(3ξ)]-{NHCH2(2-pyridyl)}) | 35 | 2190 | 39 | 65 |  | 
2 | CCC(C)[C@H](NC(=O)[C@@H](C[C@H](O)[C@H](CC(C)C)NC(=O)[C@H](Cc1c[nH]cn1)N(C)C(=O)[C@H](Cc1ccccc1)NC(=O)[C@@H]1CCCN1C(=O)NC(CO)(CO)CO)C(C)C)C(=O)NCc1cccc[n+]1[O-] (stereo partly specified) ({NHC(CH2OH)3-CO}-PF[NMeH][X1][Ile(3ξ)]-{NH(2-picolyl-N-oxide)}) | 17 |  |  | 83 | 15 | 1100
3 | CCC(C)[C@H](NC(=O)[C@@H](C[C@H](O)[C@H](CC(C)C)NC(=O)[C@H](Cc1c[nH]cn1)N(C)C(=O)[C@H](Cc1ccccc1)NC(=O)[C@@H]1CCCN1C(=O)[C@H](CC(=O)NC1OC(CO)C(O)C(O)C1NC(C)=O)NC(=O)OC(C)(C)C)C(C)C)C(=O)NCc1ccccn1 (stereo partly specified) (Boc-D(X2)PF[NMeH][X1][Ile(3ξ)]-{NHCH2(2-pyridyl)}) | 24 | 1790 |  | 76 | 20 | 
4 | CCC(C)[C@H](NC(=O)[C@@H](C[C@H](O)[C@H](CC(C)C)NC(=O)[C@H](Cc1c[nH]cn1)N(C)C(=O)[C@H](Cc1ccccc1)NC(=O)[C@@H]1CCCN1C(=O)[C@H](CC(=O)NC1OC(CO)C(O)C(O)C1NC(C)=O)NC(=O)OC(C)(C)C)C(C)C)C(=O)NCc1cccc[n+]1[O-] (stereo partly specified) (Boc-D(X2)PF[NMeH][X1][Ile(3ξ)]-{NH(2-picolyl-N-oxide)}) | 67 | 2580 | 158 | 33 |  | 
